# Hits are enriched below; roughly 4.8% of the tested compounds scored in any of these assays.
# Calb FLC: C. albicans growth inhibition with fluconazole, primary screen, CaCi-2 strain, Alamar Blue fluorescence; C. albicans CaCi-2 (fluconazole-resistant clinical isolate) + fluconazole, 48 h; growth inhibition, % (no concentration beside the values); 300,000 compounds, 0.57% hits;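 active = growth inhibition above about 58% in most replicates, limit read from the data, passing the limit was not always enough; inconclusive = exactly half the replicates above a set limit; inactive = most replicates below a set limit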;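 also: all wells also contain fluconazole at 8 µg/ml as a sub-toxic cotreatment; 0% = median of DMSO wells and 100% = median of geldanamycin control wells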
# ATG4B inhibitor: ATG4B protease inhibitors, primary screen, biochemical, fluorescence, uHTS | ATG4B cleavage of LC3-PLA2, NBD-HPC fluorescence, 1 h | inhibition, % at 8.33 µM | 340,000 compounds, 0.51% hits | AID 504462, 2011; in the data active = inhibition above about 40%
# NALP3 yeast inh: NALP3 inflammasome inhibitors in reconstituted yeast, primary screen, luminescence, uHTS. Yeast reconstituted NLRP3/ASC/caspase-1, beta-gal luminescence, 24 h. inhibition, % at 10 µM. 330,000 compounds, 0.39% hits;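 active = inhibition of 50% or more; inactive = inhibition below 50%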;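 also: plate controls were induced DMSO wells for no effect and uninduced yeast grown without galactose for full effect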
# NALP1 yeast inh: NALP1 inflammasome inhibitors in reconstituted yeast, colorimetric, S. cerevisiae, triplicate retest | S. cerevisiae NALP1/ASC/caspase-1 growth, X-gal OD620, 72 h | inhibition, % at 10 µM | 280,000 compounds, 0.61% hits | AID 2071, 2009; in the data active = inhibition mostly above about 24%, no sharp cut-off; inactive = mostly below about 32%
# UCH37 inh: inhibitors of human UCH37 deubiquitinase, primary screen, biochemical, Ub-AMC cleavage, fluorescence; Ubiquitin carboxyl-terminal hydrolase isozyme L5 (Homo sapiens), Q9Y5K5; inhibition, % (test concentration not listed); AID 588478, 2011; 330,000 compounds, 0.33% hits; purified proteasome/UCH37;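 active = mean inhibition over replicate wells above about 20%, limit read from the data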;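 also: 0% = compound-free wells with enzyme and 100% = wells lacking proteasome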
# Target sequence (Q9Y5K5 whole entry, looked up): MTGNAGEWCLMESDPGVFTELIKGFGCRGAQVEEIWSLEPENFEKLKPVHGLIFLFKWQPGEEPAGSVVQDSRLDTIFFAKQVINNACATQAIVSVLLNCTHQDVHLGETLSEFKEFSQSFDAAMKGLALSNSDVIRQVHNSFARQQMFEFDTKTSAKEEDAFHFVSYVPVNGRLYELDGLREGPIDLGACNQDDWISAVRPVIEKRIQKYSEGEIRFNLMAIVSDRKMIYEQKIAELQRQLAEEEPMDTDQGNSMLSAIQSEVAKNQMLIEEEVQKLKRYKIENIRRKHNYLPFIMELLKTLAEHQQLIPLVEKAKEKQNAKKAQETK
#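 Material: human UCH37 enzyme supplied as purified proteasome complex. Measure: % inhibition of Ub-AMC cleavage fluorescence. Medium: pH 7.4 Tris-HCl (50 mM) with ovalbumin, ATP-MgCl2, DTT. Times: 30 min preincubation with enzyme, 25 min cleavage at room temperature. Detection: AMC fluorescence intensity at 355/460 nm.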
# ALR H2O2 inh: inhibitors of human ALR sulfhydryl oxidase, primary screen, biochemical, H2O2 detection, HRP-luminol luminescence, single point; purified ALR, DTT oxidation; inhibition, % (test concentration not listed); 290,000 compounds, 3.8% hits;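 active = mean replicate inhibition above about 79%, with every replicate also reaching it, limit read from the data; inconclusive = only one of the two criteria met; inactive = mean below limit and not every replicate reaching it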
# Target sequence (P55789 whole entry, looked up): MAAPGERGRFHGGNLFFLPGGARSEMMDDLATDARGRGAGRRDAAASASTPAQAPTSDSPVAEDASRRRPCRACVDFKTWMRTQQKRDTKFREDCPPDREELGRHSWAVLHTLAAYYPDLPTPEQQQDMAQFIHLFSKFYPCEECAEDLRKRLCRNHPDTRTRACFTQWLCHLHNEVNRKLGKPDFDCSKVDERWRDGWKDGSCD
# * = called active by the depositor; ? = inconclusive; . = no result shown.
SMILES,Calb FLC,ATG4B inhibitor,NALP3 yeast inh,NALP1 yeast inh,UCH37 inh,ALR H2O2 inh
O=C(CSc1ccccc1F)Nc1ccc(N2CCOCC2)cc1,.,0,0,.,0,41
CCOc1cc(C=Nn2cnnc2)ccc1OC(=O)c1cccc([N+](=O)[O-])c1,.,.,.,.,2,.
CCOc1ccc2nc(NC(=O)CS(=O)(=O)c3ccc(C)cc3)sc2c1,1,-4,7,15,2,81*
Cc1ccn(CC(=O)N2CCCC(N3CCN(c4cccc(Cl)c4)CC3)C2)n1 (configuration not stated),-1,-6,20,9,-1,99*
O=C(NN=Cc1ccc2cccnc2c1)c1nc2ccccc2c(=O)[nH]1,.,.,.,.,-63,.
COc1ccc(-c2csc(N=C(N)N)n2)cc1,6,-7,-2,-6,3,98*
CCN(CC)C(=O)Cn1c(=O)n(-c2ccccc2)c(=O)c2c3c(sc21)CCC3,113*,-14,6,18,0,9
Nc1cc(OC(=O)c2ccco2)nn1S(=O)(=O)c1ccc(F)cc1,-1,-2,3,10,3,98*
O=C(NN1C(=O)c2cc(Br)ccc2NC1c1ccccc1Cl)c1ccncc1 (configuration not stated),-2,1,12,22,.,2
c1ccc(NN=C(Cc2ncc[nH]2)c2ccccc2)cc1,.,.,.,.,1,.
O=C(Nc1ccccc1C(=O)N/N=C/c1ccc(O)cc1)c1ccccc1,-12,-3,7,6,.,94*
Cc1nc2ccc(NC(=O)Cc3ccsc3)cc2s1,6,-1,19,-2,3,-27
CCN(CC)S(=O)(=O)c1ccc(NN=Cc2ccccc2OCC(=O)O)c([N+](=O)[O-])c1,.,.,.,.,8,.
Nc1ccc2c(c1)OCCOCCOCCOCCOCCO2,49,0,6,14,5,98*
O=C(ON=Cc1ccc(N2CCCCC2)c([N+](=O)[O-])c1)c1ccc(Cl)cc1Cl,.,.,.,.,-2,.
Cc1ccc(NC2CCCN(C(=O)CSc3ccccn3)C2)cc1C (configuration not stated),-1,9,16,5,3,99*
CCOC(=O)CSc1nc2sc3c(c2c(=O)n1-c1ccccc1)CCN(C)C3,0,-1,25,17,-73,100*
Cn1ccnc1SCC(=O)c1c[nH]c2ccccc12,18,7,14,5,4,96*
CCOC(=O)Cc1csc(NC(=O)CSc2nnc(-c3ccncc3)n2Cc2ccco2)n1,39,-7,-5,.,1,97*
Cc1ccc(S(=O)(=O)Cc2ccc(C(=O)N3CCN(c4ccccn4)CC3)o2)cc1,-4,4,12,-19,.,97*
Cc1ccc(S(=O)(=O)NN=Cc2ccccc2F)cc1[N+](=O)[O-],.,.,.,.,4,.
COc1cccc(N2CC(C(=O)Nc3nnc(SCc4cccnc4)s3)CC2=O)c1 (configuration not stated),3,-6,4,4,3,-44
CC(=NNC(=O)c1cccs1)c1cccs1,.,.,.,.,1,.
CCN(CC)c1ccc(/C=N/Nc2nc3ccccc3[nH]2)c(O)c1,98*,8,10,4,.,10
CCCNC(=O)C(Cc1cccc(Cl)c1)NC(=O)c1ccc(C#N)cc1 (configuration not stated),.,2,10,.,27*,2
SMILES,Calb FLC,ATG4B inhibitor,NALP3 yeast inh,NALP1 yeast inh,UCH37 inh,ALR H2O2 inh
CN(N=Cc1ccc(O)cc1O)c1ncc(C(F)(F)F)cc1Cl,.,.,.,.,-4,.
CC(=O)Nc1ccc(NC(=O)CSc2ncc(C(=O)Nc3ccc(Cl)cc3)c(=O)n2C)cc1,2,-5,3,.,-19,99*
CCOc1cnn(-c2cc(Oc3ccc(C)cc3)ncn2)c(=O)c1Cl,-5,-1,26,8,3,2
C(=CC=Nc1ccccc1)C=CNc1ccccc1,.,.,.,.,-2,.
O=C(c1cc(-c2ccccc2O)on1)N1CCc2ccccc2C1,4,32,22,-12,4,62
COc1ccc(NC2CCCN(C(=O)c3ccc(C)c(N4CCNC4=O)c3)C2)cc1 (configuration not stated),-9,0,6,11,6,98*
COc1cccc(N2CCN(S(=O)(=O)c3cccc4cccnc34)CC2)c1,2,-18,11,25,4,94*
Cc1ccc(CNC(=O)C(Cc2ccccc2)NS(=O)(=O)c2ccc3c(c2)CCC(=O)N3)cc1 (configuration not stated),6,-16,4,10,5,-7
CCCC(=O)Nc1nc2ccc(OCC)cc2s1,-3,-7,-7,4,1,-4
COc1cc(NC(=O)N2c3ccccc3Sc3ccccc32)c(C(=O)O)cc1OC,-1,8,15,13,5,99*
O=C(NN=C1C2CC3CC(C2)CC1C3)c1cccs1,2,-8,22,41*,4,2
COC(=O)C1=C(C)N=c2sc(=Cc3ccoc3)c(=O)n2C1c1ccccc1 (configuration not stated),.,.,.,.,8,.
COc1ccc(C=NNC(=S)SC)cc1OC,.,.,.,.,6,.
CC(=O)Nc1ccc(NC(=O)CSc2nnc(C)c(=O)n2N)cc1,-13,0,4,-8,4,98*
CCN1CCN(CCCNC(=O)CS(=O)(=O)Cc2nc(-c3cccc(OC)c3)oc2C)CC1,3,2,0,10,3,90*
Cc1ccc(C=NNC(=O)C2(O)c3ccccc3-c3ccccc32)o1,.,.,.,.,6,.
CCOC(=O)C1CCN(C(=S)Nc2ccccc2)CC1,-4,4,12,-16,-2,-3
CC(=O)C1=C(O)C(=O)N(c2ccc(O)cc2)C1c1ccc([N+](=O)[O-])cc1 (configuration not stated),7,1,27,-13,.,82*
O=C(NNC1=C(C(=O)C(F)(F)F)CCC1)c1ccc(Cl)cc1,109*,15,12,-6,10,9
CCCn1c(SCC(=O)Nc2ccc(Cl)cc2F)nc(O)cc1=O,.,-7,1,.,6,99*

# Bioassay records (PubChem BioAssay)
